Measurements reported in ChEMBL document CHEMBL1157086, “Sesquiterpenoid aminoquinones from the marine sponge Dysidea sp” (J Nat Prod, 2010).
Active and inactive are the calls of the source. No cut-off for these calls is given here.

Key:
[1] = test system: Radical scavenging activity; experiment: Antioxidant activity assessed as DPPH radical scavenging activity after 30 mins; type: functional
Summary of the method: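 In EtOH, test concentrations 5, 10, 20, 50, 100 µM mixed with DPPH (0.1 mM final). A517 read after 30 min. Percent inhibition calculated against DPPH-only control, corrected for the compound's own absorbance at 517 nm. IC50 taken from the plotted inhibition curve as the concentration scavenging 50% of DPPH. Trolox served as positive control.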

Staphylococcus aureus = experiment: Antibacterial activity against Staphylococcus aureus at 100 ug/ml; type: functional, organism-based
Candida albicans = experiment: Antifungal activity against Candida albicans at 100 ug/ml; type: functional, organism-based
Escherichia coli = experiment: Antibacterial activity against Escherichia coli at 100 ug/ml; type: functional, organism-based
Ehrlich = experiment: Cytotoxicity activity against mouse EAC at 100 ug/ml; type: functional, cell-based

| Compound | IC50 [1] | Activity (Staphylococcus aureus) | Activity (Candida albicans) | Activity (Escherichia coli) | Activity (Ehrlich) |
| --- | --- | --- | --- | --- | --- |
| C=C1CCC[C@H]2[C@](C)(CC3=CC(=O)C(N)=CC3=O)[C@@H](C)CC[C@@]12C | – | inactive | inactive | inactive | inactive |
| C=C1CCC[C@H]2[C@](C)(CC3=CC(=O)C=C(NC)C3=O)[C@@H](C)CC[C@@]12C | – | inactive | inactive | inactive | inactive |
| C=C1CCC[C@H]2[C@](C)(CC3=CC(=O)C(NC)=CC3=O)[C@@H](C)CC[C@@]12C | – | inactive | inactive | inactive | inactive |
| C=C1CCC[C@H]2[C@](C)(CC3=CC(=O)C=C(N)C3=O)[C@@H](C)CC[C@@]12C | – | inactive | inactive | inactive | inactive |

More lines, main results first:

| IC50 [1] | Compound | Activity (Staphylococcus aureus) | Activity (Candida albicans) | Activity (Escherichia coli) | Activity (Ehrlich) |
| --- | --- | --- | --- | --- | --- |
| 35 µM | C=C1CCC[C@H]2[C@](C)(CC3=CC(=O)C=C(Nc4ccc(O)c(C[C@]5(C)[C@@H](C)CC[C@@]6(C)C(=C)CCC[C@@H]56)c4)C3=O)[C@@H](C)CC[C@@]12C [POPOLOHUANONE A] | – | – | – | – |
| 16 µM | Cc1c(C)c2c(c(C)c1O)CCC(C)(C(=O)O)O2 (centres undefined) [TROLOX] | – | – | – | – |
| 19 µM | C=C1CCC[C@H]2[C@](C)(Cc3cc(O)ccc3O)[C@@H](C)CC[C@@]12C [ARENAROL] | – | – | – | – |
| 35 µM | C=C1CCC[C@H]2[C@](C)(CC3=CC(=O)C(Nc4ccc(O)c(C[C@]5(C)[C@@H](C)CC[C@@]6(C)C(=C)CCC[C@@H]56)c4)=CC3=O)[C@@H](C)CC[C@@]12C [POPOLOHUANONE F] | inactive | inactive | inactive | inactive |
